From ChEMBL document CHEMBL2086289, “Anti-HIV activity of semisynthetic derivatives of andrographolide and computational study of HIV-1 gp120 protein binding” (Eur J Med Chem, 2012) come the findings set out here.

Each structure is given as a SMILES string. pIC50: −log10 of the molar value. Activity calls are given as the source filed them. The calls are words filed in the database; no cut-off is given here.

One may read the CC50 as the concentration at which the toxic effect on the cells reaches its halfway point. Broadly, the pIC50 is the negative decadic logarithm of the IC50, by convention in mol/L.

Data set [1] is described as follows: Cytotoxicity against human TZM-bl cells after 48 hrs by MTT assay. Format: cell-based. The procedure, abridged:
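TZM-bl cells seeded at 6.0 × 10³/well and incubated 24 h at 37 °C, 5% CO₂. They were then exposed to four compound concentrations (4, 20, 100, 500) or solvent for 48 h. MTT was added for 4 h at 37 °C, followed by overnight solubilization in SDS/DMF/PBS. Absorbance read at 570 nm with a 690 nm reference. Viability was scored relative to untreated cells, and CC50 came from nonlinear curve fitting.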

In data set [2] the test system is Human immunodeficiency virus 1. In words: Antiviral activity against HIV1 in human TZM-bl cells assessed as viral infectivity by luciferase assay. Format: functional, organism-based. Conditions: Human immunodeficiency virus 1, TZM-bl; for pIC50: read-out: IC50; for IC50: read-out: pIC50 (converted). The method, boiled down:
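TZM-bl cells seeded at 4.0 × 10⁴/well and held overnight. CXCR4-tropic HIV-1 NL4.3 (MOI 0.05) was pre-incubated with compound or solvent for 1 h at 37 °C, then added in duplicate for 4 h and washed off. Cells got fresh medium with compound for 48 h, then lysis and luciferase chemiluminescence. AZT served as positive control. IC50 is the concentration giving 50% inhibition of infection versus infected untreated cells.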

Data set [3] in a line: Therapeutic index, ratio of CC50 for human TZM-bl cells to IC50 for HIV1. Format: cell-based. As to conditions: read-out: Ratio CC50/IC50. The procedure, abridged: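 Ratio of CC50 from the 48 h MTT assay in TZM-bl cells to IC50 from the NL4.3 luciferase infectivity assay in TZM-bl cells.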
Data set [4] deals with Protease (Human immunodeficiency virus 1) (UniProt Q9YQ12). In words: Inhibition of HIV1 protease at 50 uM by ELISA. The procedure, abridged: (§1)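 Single-concentration screens run with commercial kits per the manufacturers' protocols. RT was measured by ELISA kit, with nevirapine 1 mM as positive control. HIV-1 protease was measured by a protease assay kit, with saquinavir 1 mM as positive control.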
Sequence of Protease (Human immunodeficiency virus 1) (Q9YQ12 as listed by the source): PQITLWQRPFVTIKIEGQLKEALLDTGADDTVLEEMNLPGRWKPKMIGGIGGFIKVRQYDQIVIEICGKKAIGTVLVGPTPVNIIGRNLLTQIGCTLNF
(In general: In an ELISA, binding on a coated surface is turned into a signal by an enzyme label.)

Data set [5] in a line: (§2) Inhibition of HIV1 gp120 expressed in human HL2/3 cells assessed as compound-treated HL2/3 cell fusion to human TZM-bl cells after 48 hrs by luciferase assay. As to conditions: for pIC50: Human immunodeficiency virus 1, TZM-bl, 48 h, read-out: IC50. The class given is cell-based, Human immunodeficiency virus 1. The procedure, abridged:
(§3)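 Either HL2/3 cells (HeLa-derived, expressing HIV-1 HxB2 Env plus Tat, Gag, Rev and Nef; G418-maintained) or TZM-bl cells were pre-treated with compound, then washed. Treated cells were co-cultured with the untreated partner line at 1:1 (1.0 × 10⁵ cells/well) for 48 h at 37 °C, 5% CO₂. Luciferase activity was measured and inhibition scored relative to no-compound co-cultures, with Bicyclam as reference. IC50 is the concentration giving 50% inhibition of luciferase expression.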

For data set [6], the system named is TZM-bl. The data set is described as §2. Format: cell-based. As to conditions: Human immunodeficiency virus 1. The procedure, abridged: as §3
Data set [7] concerns the target Human immunodeficiency virus type 1 reverse transcriptase (Human immunodeficiency virus 1) (UniProt Q72547). Nature of the data set: Inhibition of HIV1 reverse transcriptase at 50 uM by ELISA. The method, boiled down:
as §1

For data set [8], the system named is Human immunodeficiency virus 1. Nature of the data set: Antiviral activity against HIV1 assessed as inhibition of syncytia formation. The class given is functional, organism-based.
Data set [9] can be described thus: Inhibition of HIV1 gp120 expressed in human HL2/3 cells assessed as Hl2/3 cell fusion to compound-treated human TZM-bl cells after 48 hrs by luciferase assay. Format: cell-based, Human immunodeficiency virus 1. As to conditions: for IC50: tzm-bl. The method, boiled down: as §3

Regarding `C=C1CC[C@@H]2[C@]3(C)COC(c4ccc(O)cc4)O[C@@H]3CC[C@@]2(C)[C@@H]1C/C=C1/C(=O)OC[C@H]1O` (some centres not stated), the CC50 at 48 h in data set [1] is 50 µM. Further, in [2], the pIC50 was 5.68 and the IC50 is 2.09 µM. The selectivity ratio in data set [3] worked out at 24.
As for `C=C1CC[C@@H]2[C@]3(C)COC(c4cccc([N+](=O)[O-])c4)O[C@@H]3CC[C@@]2(C)[C@@H]1C/C=C1/C(=O)OC[C@H]1O` (some centres not stated), the inhibition entry in [4] and in data set [7] was “inactive” in each case. Besides, the results for the pIC50 in [5] and in data set [2] were 5.80 and 6.29, respectively. Further, the inhibition result in data set [6] is “Dose-dependent effect”. The compound also gave a CC50 at 48 h in data set [1] of 745 µM. The inhibition result in [8] was “Active”. In addition, the results for the IC50 in [2] and in [9] were 0.513 µM and “Not Active”, respectively. Further, the selectivity ratio in data set [3] was found to be 1460.
In [1], `C=C1CC[C@@H]2[C@](C)(COC(=O)NS(=O)(=O)c3ccc(C)cc3)[C@H](O)CC[C@@]2(C)[C@@H]1C/C=C1/C(=O)OC[C@H]1O` gave a CC50 at 48 h of 2040 µM. In [2], the pIC50 was 5.68 and the IC50 is 2.09 µM. Further, the selectivity ratio in data set [3] came out at 978.
With `C=C1CC[C@@H]2[C@]3(C)COC(c4ccc(O)c(OC)c4)O[C@@H]3CC[C@@]2(C)[C@@H]1C/C=C1/C(=O)OC[C@H]1O` (some centres not stated), in data set [1], the CC50 at 48 h stood at 59 µM. Besides, in data set [2], the pIC50 was 5.22 and the IC50 is 6.03 µM. For the same compound, the selectivity ratio in data set [3] is 10.
For `C=C1CC[C@@H]2[C@](C)(CO)[C@H](O)CC[C@@]2(C)[C@@H]1C/C=C1/C(=O)OC[C@H]1OC(=O)c1ccc(Cl)nc1Cl`, the inhibition entry in data set [4] and in data set [7] was “inactive” in each case. Also, the negative logarithm of the IC50 (pIC50) was 5.96 in data set [5] and 6.08 in data set [2]. Besides, in data set [6], the inhibition entry is “Dose-dependent effect”. In data set [1], this compound had a CC50 at 48 h of 10400 µM. Also, the inhibition result in data set [8] is “Active”. For the same compound, the IC50 is 0.832 µM in [2] and “Not Active” in data set [9]. The selectivity ratio in data set [3] turned out to be 12500.
`C=C1CC[C@@H]2[C@]3(C)COC(c4ccc(O)cc4O)O[C@@H]3CC[C@@]2(C)[C@@H]1C/C=C1/C(=O)OC[C@H]1O` (some centres not stated) had a CC50 at 48 h in data set [1] of 179 µM. Also, in data set [2], the pIC50 is 5.96 and the IC50 was 1.1 µM. In data set [3], the selectivity ratio amounted to 164.
As to `C=C1CC[C@@H]2[C@]3(C)COC(c4ccc5c(c4)OCO5)O[C@@H]3CC[C@@]2(C)[C@@H]1C/C=C1/C(=O)OC[C@H]1O` (some centres not stated), it took 1650 µM to reach half-maximal cytotoxicity in data set [1] (CC50 at 48 h). Also, in data set [2], the pIC50 is 5.56 and the IC50 was 2.75 µM. In [3], the selectivity ratio was 599.
With `C=C1CC[C@@H]2[C@](C)(CO)[C@H](O)CC[C@@]2(C)[C@@H]1C/C=C1/C(=O)OC[C@H]1O` [ANDROGRAPHOLIDE], the inhibition result in data set [4] and in data set [7] was “inactive” in each case. For the same compound, the pIC50 in data set [5] was 5.77; in data set [2] it was 6.23. The inhibition entry in [6] was “Dose-dependent effect”. Also, the CC50 at 48 h in data set [1] came out at 1700 µM. For the same compound, the inhibition entry in data set [8] was “Active”. The IC50 is 0.589 µM in [2] and “Not Active” in [9]. Besides, the selectivity ratio in [3] worked out at 2880.
As for `C=C1CC[C@@H]2[C@](C)(CO)[C@H](O)CC[C@@]2(C)[C@@H]1C/C=C1/C(=O)OC[C@H]1OC(=O)c1ccccc1O`, half-maximal cytotoxicity in data set [1] (CC50 at 48 h) was put at 1080 µM. Besides, in [2], the pIC50 is 4.07 and the IC50 was 85.1 µM. In addition, the selectivity ratio in data set [3] turned out to be 12.
In the case of `Br.c1cc(CN2CCCNCCNCCCNCC2)ccc1CN1CCCNCCNCCCNCC1`, the IC50 entry in data set [5] (tzm-bl) was “Not Active”. Besides, the pIC50 in [9] (Human immunodeficiency virus 1, TZM-bl, 48 h, read-out: IC50) is 5.80.
Turning to `C=C1CC[C@@H]2[C@]3(C)COC(c4ccc(Cl)cc4)O[C@@H]3CC[C@@]2(C)[C@@H]1C/C=C1/C(=O)OC[C@H]1O` (some centres not stated), the midpoint of cytotoxicity in data set [1], the CC50 at 48 h, lay at 440 µM. Besides, in [2], the pIC50 was 5.00 and the IC50 is 10 µM. Also, the selectivity ratio in data set [3] came out at 44.
Regarding `C=C(C)[C@@H]1CC[C@]2(C(=O)NCCCCCCCC(=O)N[C@@H](CC(C)C)[C@H](O)CC(=O)O)CC[C@]3(C)[C@H](CC[C@@H]4[C@@]5(C)CC[C@H](O)C(C)(C)[C@@H]5CC[C@]43C)[C@@H]12`, in data set [2], the pIC50 was 7.00 and the IC50 was 0.1 µM.
